Measurements gathered from unrelated publications.
Each line is one published result; the experiments were not run side by side.
BCHE: Cholinesterase (BCHE, Homo sapiens, UniProt P06276)
CHRM5: Muscarinic acetylcholine receptor M5 (CHRM5, Homo sapiens, UniProt P08912)
TPR: Trypanothione reductase (TPR, Trypanosoma cruzi, UniProt P28593)

`C=CCn1c2cc(OC(=O)CCCCN3CCN(Cc4cccc(C)c4)CC3)ccc2c2ccnc(C)c21` has an IC50 of 0.251 µM (BCHE; enzyme activity, inhibitor, Ellman).
With `CC(C)(C)[C@H](Nc1nc(Cl)nc2c1ncn2[C@H]1[C@H](O)[C@H](O)[C@]2(CO)C[C@H]12)C1CC1` the Ki was > 6.2 µM (CHRM5; ligand displacement, radioligand).
The Kd of `O=C(O)c1ccccc1-c1c2cc(Br)c(=O)cc-2oc2[c]([Hg+])c(O)c(Br)cc12` is reported as ~3000 µM (Proteinase K (PROK, Engyodontium album, UniProt P06873); binding, ITC).
With `O=C(Nc1cccc(-c2ccn3c(CC4CC4)nnc3c2C(F)(F)F)c1)c1ccc(S(=O)(=O)F)cc1` the EC50 was > 50.1 µM (Metabotropic glutamate receptor 3 (GRM3, Homo sapiens, UniProt Q14832); calcium signal, agonist).
The IC50 of `CNC1CC(c2ccc(Cl)c(Cl)c2)c2ccccc21` (stereo not drawn) is reported as 7.26 µM (TPR; enzyme activity, inhibitor, absorbance).
For `[O]=[V]([OH])([OH])[OH]`, the IC50 was 40000 µM (Tyrosyl-DNA phosphodiesterase 2 (TDP2, Homo sapiens, UniProt O95551); enzyme activity, inhibitor, absorbance).
For `CC1=NCCc2c1[nH]c1cc(O)ccc21`, the IC50 was 35 µM (Tyrosine-protein phosphatase non-receptor type 12 (PTPN12, Homo sapiens, UniProt Q05209); enzyme activity, inhibitor, fluorescence).
`CC(=O)Nc1ccc(O)cc1` gave a Ki of > 1000 µM (Ribosyldihydronicotinamide dehydrogenase [quinone] (NQO2, Homo sapiens, UniProt P16083); enzyme activity, inhibitor).
For `C[C@H]1COC2=C1C(=O)C(=O)c1c2ccc2c1CCCC2(C)C`, the Ki was > 100 µM (BCHE; enzyme activity, inhibitor).
With `C[C@H](N)Cn1ncc2ccc3c(c21)CCCO3` the IC50 was 30.3 µM (Serotonin 4 (5-HT4) receptor (Sus scrofa, UniProt Q6Q253); ligand displacement, radioligand).
`CC(C)C(Nc1nc(Cl)nc2c1ncn2[C@H]1[C@H](O)[C@H](O)[C@]2(CO)C[C@H]12)C(C)C` gave a Ki of > 6.3 µM (CHRM5; ligand displacement, radioligand).
`C[C@H](NC(=O)Cc1ccccc1)C(=O)N[C@H](Cc1c[nH]c2ccccc12)C(=O)NCCc1ccccc1` has an EC50 of 0.0333 µM (Bombesin receptor subtype-3 (Brs3, Mus musculus, UniProt O54798); calcium signal, agonist, fluorescence).
For `Cc1cc(C)c2[nH]c(=O)c(CN(CCO)C(=S)Nc3ccc(N4CCOCC4)cc3)cc2c1`, the EC50 was 3.1 µM (Beta-glucuronidase (uidA, Escherichia coli, UniProt P05804); enzyme activity, inhibitor).
For `c1ccc2c(c1)CCc1ccccc1C2OCCN1CCNCC1`, the IC50 was 51.5 µM (TPR; enzyme activity, inhibitor, absorbance).
With `CNC(=O)[C@@]12C[C@@H]1[C@@H](n1cnc3c(NC)nc(C#Cc4ccc(Cl)s4)cc31)[C@H](O)[C@@H]2O` the Ki was > 10 µM (Sodium-dependent noradrenaline transporter (SLC6A2, Homo sapiens, UniProt P23975); ligand displacement, radioligand; cell membranes).
